Activity calls are given as the source filed them. No cut-off for these calls is given here. Where a SMILES comes first, the peptide text is derived from it. [ ]: non-standard residue; d: D form. The star is where a group is joined. X6 = CC(=O)Oc1cccc(C(=O)NCc2cc(CNC(=O)c3cccc(OC(C)=O)c3OC(C)=O)c(NC(=O)CCCc3cn(CCOCCOCCOCCOCCOCCOCCOCCOCCNC(=O)COCC(=O)*)nn3)c(CNC(=O)c3cccc(OC(C)=O)c3OC(C)=O)c2)c1OC(C)=O; X1 = O=C(COCC(=O)*)NCCOCCOCCOCCOCCOCCOCCOCCOCCn1cc(CCCC(=O)Nc2c(CNC(=O)c3cccc(O)c3O)cc(CNC(=O)c3cccc(O)c3O)cc2CNC(=O)c2cccc(O)c2O)nn1; X5 = O=C(CCSSCCC(=O)*)NCCOCCOCCOCCOCCOCCn1cc(CCCC(=O)Nc2c(CNC(=O)c3cccc(O)c3O)cc(CNC(=O)c3cccc(O)c3O)cc2CNC(=O)c2cccc(O)c2O)nn1; Benzoyl(2,3-diOH) = O=C(c1cccc(O)c1O)*
Assays:
[1] = test system: Pseudomonas aeruginosa; test: Antimicrobial activity against Pseudomonas aeruginosa PAO1 assessed as inhibition of bacterial growth in presence of iron-depleted CAA medium; format: functional, organism-based
[2] = test system: Pseudomonas aeruginosa; test: Antimicrobial activity against Pseudomonas aeruginosa harboring deltapvdF-deltapchA mutant assessed as inhibition of bacterial growth by measuring minimal inhibitory concentration incubated for 24 hrs in presence of iron-depleted CAA medium; format: functional
[3] = test system: Pseudomonas aeruginosa; test: Antimicrobial activity against Pseudomonas aeruginosa harboring deltapvdF-deltapchA mutant assessed as inhibition of bacterial growth by measuring minimal inhibitory concentration incubated for 48 hrs in presence of iron-depleted CAA medium; format: functional
[4] = test system: Pseudomonas aeruginosa; test: Antimicrobial activity against Pseudomonas aeruginosa harboring deltapvdF-deltapchA mutant assessed as increase in pfeA transcription level at 10 uM incubated for 8 hrs in presence of iron-depleted CAA medium by qRT-PCR analysis; format: functional, organism-based
Outline: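 Cells grown in CAA medium for 8 h at 30 °C with vigorous shaking, with or without 10 μM compound; 2.5 x 10⁸ cells stabilized in two volumes RNAprotect; RNA processed per earlier protocol; RT-qPCR with primer efficiencies from serially diluted genomic DNA; double ΔCT analysis.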

Compound	Activity [1]	MIC [2] [µM]	MIC [3] [µM]	Activity [4]
CC[C@H](C)[C@H](NC(=O)[C@H](CCSC)NC(=O)[C@@H](NC(=O)[C@H](C)NC(=O)CNC(=O)[C@H](CC(C)C)NC(=O)[C@H](CC(=O)O)NC(=O)[C@@H](NC(=O)[C@H](CO)NC(=O)[C@H](CO)NC(=O)[C@H](CC(=O)O)NC(=O)c1cccc(O)c1O)C(C)C)[C@@H](C)O)C(=O)N[C@H](C(=O)N[C@@H](CO)C(=O)N[C@@H](CC(N)=O)C(=O)N[C@@H](CCC(N)=O)C(=O)N[C@@H](CC(C)C)C(=O)NCC(=O)N[C@H](C(=O)N[C@H](C(=O)N[C@@H](CCCCN)C(N)=O)[C@@H](C)CC)[C@@H](C)O)[C@@H](C)O	inactive	> 64	> 64	
CC[C@@H](C)[C@@H](NC(=O)[C@@H](CCSC)NC(=O)[C@H](NC(=O)[C@@H](C)NC(=O)CNC(=O)[C@@H](CC(C)C)NC(=O)[C@@H](CC(=O)O)NC(=O)[C@H](NC(=O)[C@@H](CO)NC(=O)[C@@H](CO)NC(=O)[C@@H](CC(=O)O)NC(=O)c1cccc(O)c1O)C(C)C)[C@H](C)O)C(=O)N[C@@H](C(=O)N[C@H](CO)C(=O)N[C@H](CC(N)=O)C(=O)N[C@H](CCC(N)=O)C(=O)N[C@H](CC(C)C)C(=O)NCC(=O)N[C@@H](C(=O)N[C@@H](C(=O)N[C@H](CCCCN)C(N)=O)[C@H](C)CC)[C@H](C)O)[C@@H](C)O	inactive	> 64	> 64	
CC[C@H](C)[C@H](NC(=O)[C@H](CCSC)NC(=O)[C@@H](NC(=O)[C@H](C)NC(=O)CNC(=O)[C@H](CC(C)C)NC(=O)[C@H](CC(=O)O)NC(=O)[C@@H](NC(=O)[C@H](CO)NC(=O)[C@H](CO)NC(=O)[C@@H](N)CC(=O)O)C(C)C)[C@@H](C)O)C(=O)N[C@H](C(=O)N[C@@H](CO)C(=O)N[C@@H](CC(N)=O)C(=O)N[C@@H](CCC(N)=O)C(=O)N[C@@H](CC(C)C)C(=O)NCC(=O)N[C@H](C(=O)N[C@H](C(=O)N[C@@H](CCCCNC(=O)c1cccc(O)c1O)C(N)=O)[C@@H](C)CC)[C@@H](C)O)[C@@H](C)O (H-DSSVDLGATMITSNQLGTIK(Benzoyl(2,3-diOH))-NH2)	inactive	> 64	> 64	
CC[C@H](C)[C@H](NC(=O)[C@@H](N)C(C)C)C(=O)N[C@@H](CCC(=O)O)C(=O)N[C@@H](CC(C)C)C(=O)NCC(=O)N[C@@H](CCC(=O)O)C(=O)N[C@@H](CCC(N)=O)C(=O)N[C@H](C(=O)N[C@H](C(=O)N[C@H](C(=O)N[C@@H](C)C(=O)N[C@H](C(=O)N[C@@H](C)C(=O)N[C@@H](CCC(N)=O)C(=O)N[C@@H](CCC(=O)O)C(=O)N[C@@H](CCC(=O)O)C(=O)N[C@H](C(=O)N[C@@H](CCCCN)C(=O)N[C@@H](CCC(N)=O)C(=O)N[C@@H](CCCCNC(=O)c1cccc(O)c1O)C(N)=O)[C@@H](C)O)[C@@H](C)O)C(C)C)C(C)C)[C@@H](C)O (H-VIELGEQTVVATAQEETKQK(Benzoyl(2,3-diOH))-NH2)	inactive	> 64	> 64	
CC[C@H](C)[C@H](NC(=O)[C@@H](N)C(C)C)C(=O)N[C@@H](CCC(=O)O)C(=O)N[C@@H](CC(C)C)C(=O)NCC(=O)N[C@@H](CCC(=O)O)C(=O)N[C@@H](CCC(N)=O)C(=O)N[C@H](C(=O)N[C@H](C(=O)N[C@H](C(=O)N[C@@H](C)C(=O)N[C@H](C(=O)N[C@@H](C)C(=O)N[C@@H](CCC(N)=O)C(=O)N[C@@H](CCC(=O)O)C(=O)N[C@@H](CCC(=O)O)C(=O)N[C@H](C(=O)N[C@@H](CCCCN)C(=O)N[C@@H](CCC(N)=O)C(=O)N[C@@H](CCCCNC(=O)CCSSCCC(=O)NCCOCCOCCOCCOCCOCCn1cc(CCCC(=O)Nc2c(CNC(=O)c3cccc(O)c3O)cc(CNC(=O)c3cccc(O)c3O)cc2CNC(=O)c2cccc(O)c2O)nn1)C(N)=O)[C@@H](C)O)[C@@H](C)O)C(C)C)C(C)C)[C@@H](C)O (H-VIELGEQTVVATAQEETKQK(X5)-NH2)	inactive	> 64	> 64	
CC[C@H](C)[C@H](NC(=O)[C@@H](N)C(C)C)C(=O)N[C@@H](CCC(=O)O)C(=O)N[C@@H](CC(C)C)C(=O)NCC(=O)N[C@@H](CCC(=O)O)C(=O)N[C@@H](CCC(N)=O)C(=O)N[C@H](C(=O)N[C@H](C(=O)N[C@H](C(=O)N[C@@H](C)C(=O)N[C@H](C(=O)N[C@@H](C)C(=O)N[C@@H](CCC(N)=O)C(=O)N[C@@H](CCC(=O)O)C(=O)N[C@@H](CCC(=O)O)C(=O)N[C@H](C(=O)N[C@@H](CCCCN)C(=O)N[C@@H](CCC(N)=O)C(=O)N[C@@H](CCCCNC(=O)COCC(=O)NCCOCCOCCOCCOCCOCCOCCOCCOCCn1cc(CCCC(=O)Nc2c(CNC(=O)c3cccc(OC(C)=O)c3OC(C)=O)cc(CNC(=O)c3cccc(OC(C)=O)c3OC(C)=O)cc2CNC(=O)c2cccc(OC(C)=O)c2OC(C)=O)nn1)C(N)=O)[C@@H](C)O)[C@@H](C)O)C(C)C)C(C)C)[C@@H](C)O (H-VIELGEQTVVATAQEETKQK(X6)-NH2)	inactive	> 64	> 64	
CSCC[C@H](NC(=O)[C@H](CCC(N)=O)NC(=O)[C@@H](NC(=O)[C@H](CC(C)C)NC(=O)[C@H](CC(=O)O)NC(=O)[C@H](CC(=O)O)NC(=O)COCC(=O)NCCOCCOCCOCCOCCOCCOCCOCCOCCn1cc(CCCC(=O)Nc2c(CNC(=O)c3cccc(O)c3O)cc(CNC(=O)c3cccc(O)c3O)cc2CNC(=O)c2cccc(O)c2O)nn1)C(C)C)C(=O)N[C@@H](CO)C(=O)N1CCC[C@H]1C(=O)N[C@@H](CO)C(=O)N[C@H](C(=O)N[C@@H](CCCCN)C(N)=O)C(C)C (X1-DDLVQMSPSVK-NH2)	inactive	> 64	> 64	
CC(C)[C@H](NC(=O)[C@@H](NC(=O)[C@@H](NC(=O)[C@H](CCC(N)=O)NC(=O)[C@H](CCC(=O)O)NC(=O)COCC(=O)NCCOCCOCCOCCOCCOCCOCCOCCOCCn1cc(CCCC(=O)Nc2c(CNC(=O)c3cccc(O)c3O)cc(CNC(=O)c3cccc(O)c3O)cc2CNC(=O)c2cccc(O)c2O)nn1)[C@@H](C)O)C(C)C)C(=O)N[C@@H](C)C(=O)N[C@H](C(=O)N[C@@H](C)C(=O)N[C@@H](CCC(N)=O)C(=O)N[C@@H](CCCCN)C(N)=O)[C@@H](C)O (X1-EQTVVATAQK-NH2)	inactive	> 64	> 64	
CC[C@H](C)[C@H](NC(=O)[C@H](CCSC)NC(=O)[C@@H](NC(=O)[C@H](C)NC(=O)CNC(=O)[C@H](CC(C)C)NC(=O)[C@H](CC(=O)O)NC(=O)[C@@H](NC(=O)COCC(=O)NCCOCCOCCOCCOCCOCCOCCOCCOCCn1cc(CCCC(=O)Nc2c(CNC(=O)c3cccc(O)c3O)cc(CNC(=O)c3cccc(O)c3O)cc2CNC(=O)c2cccc(O)c2O)nn1)C(C)C)[C@@H](C)O)C(=O)N[C@H](C(=O)N[C@@H](CO)C(=O)N[C@@H](CC(N)=O)C(=O)N[C@@H](CCCCN)C(N)=O)[C@@H](C)O (X1-VDLGATMITSNK-NH2)	inactive	> 64	> 64	
CC[C@H](C)[C@H](NC(=O)[C@@H](NC(=O)c1cccc(O)c1O)C(C)C)C(=O)N[C@@H](CCC(=O)O)C(=O)N[C@@H](CC(C)C)C(=O)NCC(=O)N[C@@H](CCC(=O)O)C(=O)N[C@@H](CCC(N)=O)C(=O)N[C@H](C(=O)N[C@H](C(=O)N[C@H](C(=O)N[C@@H](C)C(=O)N[C@H](C(=O)N[C@@H](C)C(=O)N[C@@H](CCC(N)=O)C(=O)N[C@@H](CCC(=O)O)C(=O)N[C@@H](CCC(=O)O)C(=O)N[C@H](C(=O)N[C@@H](CCCCN)C(=O)N[C@@H](CCC(N)=O)C(=O)N[C@@H](CCCCN)C(N)=O)[C@@H](C)O)[C@@H](C)O)C(C)C)C(C)C)[C@@H](C)O ({Benzoyl(2,3-diOH)}-VIELGEQTVVATAQEETKQK-NH2)	inactive	> 64	> 64	
CC[C@@H](C)[C@@H](NC(=O)[C@H](NC(=O)c1cccc(O)c1O)C(C)C)C(=O)N[C@H](CCC(=O)O)C(=O)N[C@H](CC(C)C)C(=O)NCC(=O)N[C@H](CCC(=O)O)C(=O)N[C@H](CCC(N)=O)C(=O)N[C@@H](C(=O)N[C@@H](C(=O)N[C@@H](C(=O)N[C@H](C)C(=O)N[C@@H](C(=O)N[C@H](C)C(=O)N[C@H](CCC(N)=O)C(=O)N[C@H](CCC(=O)O)C(=O)N[C@H](CCC(=O)O)C(=O)N[C@@H](C(=O)N[C@H](CCCCN)C(=O)N[C@H](CCC(N)=O)C(=O)N[C@H](CCCCN)C(N)=O)[C@H](C)O)[C@H](C)O)C(C)C)C(C)C)[C@H](C)O ({Benzoyl(2,3-diOH)}-[dV][dI][dE][dL]G[dE][dQ][dT][dV][dV][dA][dT][dA][dQ][dE][dE][dT][dK][dQ][dK]-NH2)	inactive	> 64	> 64	
CN[C@@H]1[C@@H](O)[C@@H](O[C@@H]2[C@@H](O)[C@H](O[C@H]3O[C@H](C(C)N)CC[C@H]3N)[C@@H](N)C[C@H]2N)OC[C@]1(C)O (some centres not stated) [GENTAMICIN C2]	inactive	1	4	
H-DDLVQMSPSVK-NH2	inactive			inactive
H-GEQTVVATAQK-NH2	inactive			inactive
H-VDLGATMITSNK-NH2	inactive			inactive
